Assay [1] deals with protein farnesyltransferase (Rattus norvegicus). Briefly: Inhibition of rat recombinant FTase by SDS-PAGE end point assay.
The nature of assay [2]: Inhibition of rat recombinant Rab geranylgeranyltransferase by SDS-PAGE end point assay. Summed up:
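End-point transfer of fluorescent prenyl analogues (NBD-GPP or NBD-FPP) to protein substrates was run for 10 min at varied inhibitor concentrations. Substrates were GST-KiRas for FTase, GST-RhoA for GGTase-I and Rab7 for RabGGTase. Reactions were quenched with SDS sample buffer and run on SDS-PAGE. Fluorescent bands were quantified by densitometry.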

The target of assay [3] is geranylgeranyltransferase type-I (Rattus norvegicus). Briefly: Inhibition of rat recombinant GGTase-1 by SDS-PAGE end point assay.
A short description of assay [4]: Inhibition of rat recombinant Rab geranylgeranyltransferase iin presence of canine Rab7 and rat REP1 by NBD-FPP based continuous fluorimetric assay. Summed up:
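Continuous fluorometric assay in 96/384-well format: 3 μM Rab7, 3 μM REP1, 9 μM NBD-FPP and 400 nM RabGGTase, with or without inhibitor. IC50 was calculated from three independent measurements.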

Assay [5] is filed under the species Rattus norvegicus. Briefly: Inhibition of rat recombinant Rab geranylgeranyltransferase at 100 uM in presence of canine Rab7 and rat REP1 NBD-FPP based continuous fluorimetric assay. Summed up:
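Continuous fluorometric assay in 96/384-well format: 3 μM Rab7, 3 μM REP1, 9 μM NBD-FPP and 400 nM RabGGTase, with or without inhibitor. […] IC50 was calculated from three independent measurements.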

Assay [6] deals with COS-7 (Chlorocebus aethiops). Briefly: Inhibition of recombinant Rab geranylgeranyltransferase expressed in COS-7 cells assessed as inhibition of geranylgeranylation of EYFP-Rab7 protein at 10 to 100 uM by Western blot relative to compactin. (Immunoblotting shows a protein as a band on a membrane.)
Assay [7] deals with COS-7 (Chlorocebus aethiops). Briefly: Inhibition of recombinant Rab geranylgeranyltransferase expressed in COS-7 cells assessed as inhibition of geranylgeranylation of EYFP-Rab7 protein by Western blot. Also on record: concentration or dose not given beside the values. As to conditions: dose or concentration not given here.
Assay [8] can be described thus: Displacement of Mant-FPP from rat recombinant Rab geranylgeranyltransferase by co-titration based fluorescence assay. Summed up: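 RabGGTase was titrated into 300 nM Mant-FPP at several fixed inhibitor concentrations. Apparent Kd of Mant-FPP was obtained at each inhibitor level by quadratic fitting. Linear versus hyperbolic dependence of apparent Kd on inhibitor concentration was taken as competitive versus partially competitive binding.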

Assay [9] is filed under the species Rattus norvegicus. Briefly: Displacement of NBD-FPP from rat recombinant Rab geranylgeranyltransferase by fluorescence titration. Summed up:
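Displacement titration: 400 nM NBD-FPP was pre-equilibrated with 550 nM RabGGTase. Inhibitor was added stepwise in 1 or 5 μM increments while NBD fluorescence was monitored. The end point was controlled by a final addition of GGPP to 4 μM.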

Active and inactive are the calls of the source. The rule behind the calls is not given here. Square brackets hold non-standard residues; d marks the D form. Peptide text beside a SMILES is read from it. * marks the point of attachment. NMeF = CN[C@@H](Cc1ccccc1)C(=O)O; Undecanoyl = CCCCCCCCCCC(=O)*; Cbz = O=C(OCc1ccccc1)*; NHOH = ON*

One may read the IC50 as the midpoint of a concentration-inhibition curve. As for `CCCCCCCC(=O)N[C@@H](Cc1c[nH]cn1)C(=O)N[C@@H](Cc1ccccc1)C(=O)N[C@@H](Cc1ccc(O)cc1)CN(C)CCc1ccccn1`, the IC50 is 98 µM in assay [1], 8.8 µM in assay [2], 97 µM in assay [3] and 2.8 µM in assay [4]. For `CCCCC(=O)N[C@@H](Cc1c[nH]cn1)C(=O)N[C@@H](Cc1ccccc1)C(=O)N[C@@H](Cc1ccc(O)cc1)CN(C)CCc1ccccn1`, in assay [4], the IC50 was above 100 µM. `CN(C(=O)[C@@H](Cc1c[nH]cn1)NC(=O)/C=C/c1ccc(-c2ccccc2)cc1)[C@H](CN[C@@H](Cc1ccc(O)cc1)C(=O)O)Cc1ccc(O)cc1`: the 50% inhibitory concentration (IC50) in [4] was found to be 22.7 µM. On the same count and under the same terms, then `CCCCCc1ccc(CCC(=O)N[C@H](Cc2ccc(O)cc2)C(=O)N[C@@H](Cc2ccc(O)cc2)C(=O)N[C@@H](Cc2ccccc2)C(=O)O)cc1`, with 11 µM.

As for `O=C(CNC(=O)[C@H](Cc1cn(C(c2ccccc2)(c2ccccc2)c2ccccc2)cn1)NC(=O)c1coc(-c2ccccc2)n1)N[C@@H](Cc1ccccc1)C(=O)O`, the IC50 in [4] is 30 µM.

As usually defined, the inhibition is the relative decrease from the control value, in per cent. With `CCCCCCCCCCCOc1ccc(C(=O)N[C@@H](Cc2c[nH]cn2)C(=O)N[C@@H](Cc2ccc(O)cc2)C(=O)N[C@@H](Cc2ccccc2)C(=O)NCCCn2ccnc2)cc1`, the IC50 in assay [4] amounted to 12.3 µM. For the same molecule, the inhibition in the assay filed under Rattus norvegicus [5] stood at 7%. In the case of `O=C(CNC(=O)c1csc(-c2cccs2)n1)N[C@@H](Cc1ccccc1)C(=O)N[C@@H](Cc1cn(C(c2ccccc2)(c2ccccc2)c2ccccc2)cn1)C(=O)O`, the IC50 in assay [4] came to 36 µM.

Take `CN(C(=O)[C@@H](Cc1c[nH]cn1)NC(=O)OCc1ccccc1OCc1ccccc1)[C@H](CN[C@@H](Cc1ccccc1)C(=O)O)Cc1ccc(O)cc1`: the concentration for half-maximal inhibition (IC50) in assay [4] came to 15.6 µM. The same measure, in the same setting: then `Cc1nc(C(=O)NCC(=O)N[C@@H](Cc2ccccc2)C(=O)N[C@@H](Cc2cn(C(c3ccccc3)(c3ccccc3)c3ccccc3)cn2)C(=O)O)c(C)o1`, with 46 µM; and `CCCCCCCCCCC(=O)N[C@@H](Cc1c[nH]cn1)C(=O)N[C@@H](Cc1c[nH]cn1)C(=O)N[C@@H](Cc1ccc(O)cc1)C(=O)NCCCCN`, with 5.2 µM. Consider `CN(C(=O)[C@H](Cc1cnc[nH]1)NC(=O)OCc1ccccc1)[C@@H](Cc1ccccc1)C(=O)N[C@@H](Cc1c[nH]c2ccccc12)C(=O)NO` (Cbz-His-[NMeF]-Trp-{NHOH}), for which the Activity entry in assay [6] was “Dose-dependent effect”. Also, the inhibition in [7] is 70%. By Ki is commonly meant the equilibrium dissociation constant of an inhibitor or competing ligand from its target. As to `CCCCCCCCCCC(=O)N[C@@H](Cc1c[nH]cn1)C(=O)N[C@@H](Cc1ccccc1)C(=O)N[C@@H](Cc1ccc(O)cc1)C(=O)N(C)CCc1ccccn1`, in assay [2], the IC50 turned out to be 2.8 µM. In addition, in assay [8], the Ki amounted to 5.4 µM. Further, the Activity entry in assay [6] was “Dose-dependent effect”. Moreover, the inhibition in assay [7] was determined as 70%. On to `CN(C(=O)[C@H](Cc1c[nH]cn1)NC(=O)OCc1ccccc1OCc1ccccc1)[C@H](CN[C@@H](Cc1ccccc1)C(=O)O)Cc1ccc(O)cc1`, for which the IC50 in [4] turned out to be 19.3 µM. Still for that read-out and setting: to `O=C(CNC(=O)c1csc(-c2cccnc2)n1)N[C@@H](Cc1ccccc1)C(=O)N[C@@H](Cc1cn(C(c2ccccc2)(c2ccccc2)c2ccccc2)cn1)C(=O)O` belongs 37 µM; to `Cc1nc(C(=O)NCC(=O)N[C@@H](Cc2ccccc2)C(=O)N[C@@H](Cc2c[nH]cn2)C(=O)O)c(C)o1`, above 50 µM. In the case of `CN(C(=O)[C@H](Cc1cnc[nH]1)NC(=O)OCc1ccccc1)[C@@H](Cc1ccccc1)C(=O)N[C@@H](Cc1ccc(O)cc1)C(=O)NO`, the result in the assay filed under Rattus norvegicus [9] was Active. For the same molecule, the Ki in [8] worked out at 14.5 µM. Further, in [6], the Activity result is “Dose-dependent effect”. The inhibition in [7] came out at 70%.

With `O=C(CNC(=O)c1csc(-c2cccs2)n1)N[C@@H](Cc1ccccc1)C(=O)N[C@@H](Cc1c[nH]cn1)C(=O)O`, in [4], the IC50 turned out to be 41 µM. `CCCCCCCCCCC(=O)N[C@@H](Cc1c[nH]cn1)C(=O)N[C@@H](Cc1c[nH]cn1)C(=O)N[C@@H](Cc1ccc(O)cc1)C(=O)NCCc1ccccn1`: in [4], the IC50 is above 100 µM. Also, the inhibition in the assay filed under Rattus norvegicus [5] was 80%. As to `O=C(CNC(=O)c1coc(-c2ccccc2)n1)N[C@@H](Cc1ccccc1)C(=O)N[C@@H](Cc1cn(Cc2ccccc2)cn1)C(=O)O`, the half-maximal inhibitory concentration (IC50) in assay [4] is above 50 µM. In the case of `CCCCCCCCCCCOc1ccc(C(=O)N[C@@H](Cc2c[nH]cn2)C(=O)N[C@@H](Cc2c[nH]cn2)C(=O)N[C@@H](Cc2c[nH]cn2)C(=O)N(C)CCc2ccccn2)cc1`, in assay [4], the IC50 was found to be 12.1 µM. The same measure, in the same setting: to `O=C(CNC(=O)c1csc(-c2cccnc2)n1)N[C@@H](Cc1ccccc1)C(=O)N[C@@H](Cc1c[nH]cn1)C(=O)O` belongs above 50 µM; to `CCCCCCCCCCCCCCC(=O)N[C@@H](Cc1c[nH]cn1)C(=O)N[C@@H](Cc1ccccc1)C(=O)N[C@@H](Cc1ccc(O)cc1)CN(C)CCc1ccccn1`, 26 µM; to `CCCCCCCCCCC(=O)N[C@@H](Cc1ccc(O)cc1)C(=O)N[C@@H](Cc1c[nH]cn1)C(=O)N[C@@H](Cc1ccc(O)cc1)C(=O)OC` (Undecanoyl-Tyr-His-Tyr-OMe), 3.9 µM. Still for that read-out and setting: then `O=C(CNC(=O)[C@H](Cc1c[nH]cn1)NC(=O)c1coc(-c2ccccc2)n1)N[C@@H](Cc1c[nH]cn1)C(=O)O`, with above 50 µM. Regarding `CN(C(=O)[C@@H](Cc1c[nH]cn1)NC(=O)OCc1ccccc1)[C@@H](Cc1ccccc1)C(=O)N[C@@H](Cc1ccc(O)cc1)C(=O)O`, the outcome in the assay filed under Rattus norvegicus [9] was Active. Also, the Ki in assay [8] amounted to 4.5 µM. Besides, the IC50 in [4] was found to be 22.7 µM.

For the molecule `O=C(CNC(=O)c1coc(-c2ccccc2)n1)N[C@@H](Cc1ccccc1)C(=O)N[C@@H](Cc1c[nH]cn1)C(=O)O`, in assay [4], the IC50 was 45 µM. On the same count and under the same terms, to `CCCCCCCCCCC(=O)N[C@@H](Cc1ccc(O)cc1)C(=O)N[C@@H](Cc1c[nH]cn1)C(=O)N[C@@H](Cc1ccc(O)cc1)C(=O)NCCCCN` belongs 7.1 µM.

In the case of `O=C(CNC(=O)c1coc(-c2ccccc2)n1)N[C@@H](Cc1ccccc1)C(=O)N[C@@H](Cc1cn(C(c2ccccc2)(c2ccccc2)c2ccccc2)cn1)C(=O)O`, the IC50 was 3.4 µM in assay [1], 31 µM in [2], 5.6 µM in [3] and 25 µM in assay [4]. On to `CCCCCc1ccc(CCC(=O)N[C@H](Cc2c[nH]cn2)C(=O)N(C)[C@H](CN[C@@H](Cc2ccccc2)C(=O)O)Cc2ccccc2)cc1`, for which, in [4], the IC50 came to 19 µM. Take `CCCCCCCCCCCOc1ccc(C(=O)N[C@@H](Cc2c[nH]cn2)C(=O)N[C@@H](Cc2c[nH]cn2)C(=O)N[C@@H](Cc2c[nH]cn2)C(=O)NCCCCN)cc1`: the IC50 in [4] was 24 µM. On the same count and under the same terms, then `CCC/C=C\c1ccccc1/C=C/C(=O)N[C@H](Cc1c[nH]cn1)C(=O)N(C)[C@H](CN[C@H](Cc1ccccc1)C(=O)O)Cc1ccc(O)cc1`, with 15.2 µM; and `O=C(CNC(=O)[C@H](Cc1c[nH]cn1)NC(=O)c1coc(-c2ccccc2)n1)N[C@@H](Cc1ccccc1)C(=O)O`, with above 50 µM. Turning to `CCCCCCCCCCCOc1ccc(C(=O)N[C@@H](Cc2ccc(O)cc2)C(=O)N[C@@H](Cc2ccc(O)cc2)C(=O)N[C@@H](Cc2ccc(O)cc2)C(=O)NCCCCN)cc1`, the IC50 in assay [4] is 11.6 µM. In the case of `CC(C)(C)OC(=O)n1cnc(C[C@H](NC(=O)[C@H](Cc2ccccc2)NC(=O)CNC(=O)c2coc(-c3ccccc3)n2)C(=O)O)c1`, the IC50 in [4] was above 50 µM.

For `O=C(O)C(O)(Cc1cccnc1)P(=O)(O)O` (stereo not drawn), the Activity entry in [6] is “Dose-dependent effect”. Also, in assay [7], the inhibition came out at 70%. For `CCCCCc1ccc(CCC(=O)N[C@H](Cc2ccc(O)cc2)C(=O)N[C@@H](Cc2ccc(O)cc2)C(=O)N[C@@H](C[Si]2(C)CCCCC2)C(=O)O)cc1`, the IC50 in [4] was 19.1 µM. Consider `CCCCCCCCCCC(=O)N[C@@H](Cc1cnc[nH]1)C(=O)N[C@@H](Cc1c[nH]cn1)C(=O)N[C@@H](Cc1ccc(O)cc1)C(=O)N(C)CCc1ccccn1`, for which the Activity entry (in the assay filed under Rattus norvegicus [9]; in assay [6]) was “Dose-dependent effect” in each case. In assay [2], the IC50 is 10 µM. For the same molecule, the Ki in [8] stood at 1.1 µM. The inhibition in assay [7] is 70%. `CN(C(=O)[C@H](Cc1c[nH]cn1)NC(=O)OCc1ccccc1)[C@@H](Cc1ccccc1)C(=O)N[C@H](Cc1ccc(O)cc1)C(=O)NO`: the IC50 in assay [4] stood at 13.6 µM.

Turning to `COC(=O)COC(=O)[C@H](Cc1ccccc1)N(C)C(=O)[C@H](Cc1ccc(OC)cc1)N(C)C(=O)[C@@H](Cc1ccc(O)cc1)NC(=O)CCc1ccccc1`, the inhibition in the assay filed under Rattus norvegicus [5] worked out at 88%.

For `O=C(/C=C/c1ccc(F)cc1)N[C@@H](CO)C(=O)N[C@@H](Cc1ccccc1)C(=O)N[C@@H](CO)C(=O)O`, the inhibition in the assay filed under Rattus norvegicus [5] amounted to 99%. On the same count and under the same terms, to `CC#CCOC(=O)[C@H](Cc1ccccc1)NC(=O)CNC(=O)[C@@H]1CCCN1C(=O)/C=C/c1ccccc1` belongs 69%.

The record behind these values is ChEMBL document CHEMBL1153722, “Design, synthesis, and characterization of peptide-based rab geranylgeranyl transferase inhibitors” (J Med Chem, 2009).
